Most compounds without a hit are left out; they make up all but 1.7% or so of the library.
Rev-RRE block = inhibitors of HIV-1 Rev-RRE RNA interaction. 97,000 tested, 0.79% active. inhibition, % at 8 µM. AID 704. P05866. Rev peptide-RRE RNA binding, FRET;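 active = inhibition above the screen-wide mean plus 3 SD, cut at about 35% in these data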
Target sequence (P05866 whole entry, looked up): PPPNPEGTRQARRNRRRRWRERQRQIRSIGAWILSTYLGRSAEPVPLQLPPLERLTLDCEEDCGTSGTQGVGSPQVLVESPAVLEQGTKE
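Assay system: labelled RRE RNA duplex and labelled Rev peptide / Medium: HEPES pH 7.5 salt buffer with EDTA / Reagent: labelled Rev peptide / Schedule: 5 + 15 min at 25 °C / Signal: FRET, excitation 480 nm, emission 540 nm donor and 671 nm acceptor / Benchmarks: DMSO and neomycin B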
EphB4 antag = blocks human EphB4 binding to ephrin-B2; P54760; EphB4 LBD / TNYL-RAW-Alexa532 peptide, fluorescence polarization; inhibition, % at 7 µM; 97,000 tested, 0.15% active;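 active = inhibition above the screen-wide mean inhibition plus 3 SD, cut at about 15% in these data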
S1P2 ag = activates the human S1P2 receptor; O95136; S1P2-expressing cell line, agonist reporter read-out; activation, % at 4.5 µM; 97,000 tested, 0.46% active; AID 729; in the data active = activation above about 16%
S1P2 antag = S1P2 (human) receptor antagonism; inhibition, % at 5 µM; cell-based S1P2 antagonist assay, inhibition at 5 uM; 97,000 tested, 0.21% active; AID 736; in the data active = inhibition above about 45%;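 note: CRE beta-lactamase reporter cells expressing human S1P2 stimulated with S1P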
GALR2 agonist = GALR2 (human) receptor agonism; activation, % (no concentration beside the values); 140,000 tested, 0.48% active; GALR2-expressing cells, agonist activation read-out; O43603; in the data active = activation above about 5%, passing the limit was not always enough
Target sequence (O43603 whole entry, looked up): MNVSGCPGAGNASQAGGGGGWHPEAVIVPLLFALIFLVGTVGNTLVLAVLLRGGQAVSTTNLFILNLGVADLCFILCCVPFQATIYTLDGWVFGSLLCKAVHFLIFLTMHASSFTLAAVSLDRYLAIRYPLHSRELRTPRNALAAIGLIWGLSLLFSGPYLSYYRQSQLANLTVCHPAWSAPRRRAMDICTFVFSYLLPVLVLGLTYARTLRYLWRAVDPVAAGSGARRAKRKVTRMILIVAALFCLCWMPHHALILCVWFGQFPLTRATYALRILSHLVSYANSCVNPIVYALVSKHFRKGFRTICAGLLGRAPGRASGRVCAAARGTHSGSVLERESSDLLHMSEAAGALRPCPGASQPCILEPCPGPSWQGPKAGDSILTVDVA
GALR2 antag = GALR2 (human) receptor antagonism; inhibition, % at 4 µM; 140,000 tested, 0.39% active; GALR2-expressing cells, antagonist mode; AID 828; O43603; in the data active = inhibition above about 27%;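 note: cells stimulated with galanin 1-16 at roughly its EC80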
GALR2 ag confirm = GALR2 (human) agonism confirmed | GALR2-expressing cells, agonist activation | shares compounds with GALR2 agonist | 460 tested, 10% active | activation, % at 5.6 µM | AID 864; in the data active = activation above about 8.4%
BLA activ ctr = counter-screen for GALR2 agonists: beta-lactamase reporter activators; shares compounds with GALR2 agonist; CHO NFAT-bla reporter, beta-lactamase FRET activation; activation, % at 5.6 µM; 460 tested, 10% active; AID 865;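 active = activation above the screen-wide mean activation plus 3 SD, cut at about 8% in these data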
Each line names hits and unclear results; the compound was inactive in the other large screens (follow-up assays come after a bar, where shown); [ ] = dose if it differs, or a comment.

Cc1ccc(-c2nc3ccccc3c(=O)n2Cc2ccccc2)cc1	none (no result: Rev-RRE block, EphB4 antag, S1P2 ag, S1P2 antag)
CCN(CC)C(=O)c1sc2nc(-c3cccs3)cc(-c3ccc(Cl)cc3)c2c1N	none
CC(C)(C)c1ccc(CSc2nnc(-c3ccccn3)n2Cc2ccco2)cc1	S1P2 ag 32
CCOc1cc(-c2cc(-c3ccc(C)cc3)nc(N)c2C#N)ccc1O	Rev-RRE block 39
O=C(Cc1ccccc1)Nc1scc(-c2ccccc2)c1C(=O)N1CCOCC1	none
CCN1CC=C2C(C#N)=C(N)C(C#N)(C#N)C(CCc3ccccc3)C2C1 (stereo not drawn)	Rev-RRE block 86[fluorescence artefact?]
OCCN(CCO)c1ncnc2c1oc1ccc(Br)cc12	S1P2 ag 20
CCOC(=O)c1cc2ccc(OC(=O)c3ccco3)cc2oc1=O	S1P2 ag 150, GALR2 agonist 209
CN(C)c1nc(-c2ccccc2)cc(C(F)(F)F)c1C#N	none | GALR2 ag confirm inactive | BLA activ ctr inactive
CC(C)C(=O)Nc1nnc(CCN2CCOCC2)s1	none
C=CCOc1ccc(C2C(C(=O)c3cccs3)=C(O)C(=O)N2c2nnc(C)s2)cc1 (stereo not drawn)	Rev-RRE block 102[fluorescence artefact?]
Cc1ccc(C)c(N2CCN(c3ccc(N4C(=O)COCC4=O)cc3[N+](=O)[O-])CC2)c1	none (no result: Rev-RRE block, EphB4 antag, S1P2 ag, S1P2 antag)
COc1ccc(CCNC(=O)CN2CCOc3ccccc32)cc1OC	GALR2 agonist 18 (no result: Rev-RRE block, EphB4 antag, S1P2 ag, S1P2 antag) | GALR2 ag confirm inactive | BLA activ ctr inactive
CN(CC(=O)N1CCN(c2cccc(Cl)c2)CC1)S(=O)(=O)c1cccs1	none
COc1ccc(C2C(C(C)=O)=C(O)C(=O)N2c2cccnc2)cc1OC (stereo not drawn)	none
C#CCOC(=O)Nc1ccc(=O)n(Cc2c(Cl)cccc2Cl)c1	none
CC(C)(C)C(=O)c1sc2nc(-c3cccs3)cc(C(F)(F)F)c2c1N	Rev-RRE block 79[fluorescence artefact?]
Cc1c(C(=O)Nc2ccccc2)csc1-c1ccccc1	none (no result: Rev-RRE block, EphB4 antag, S1P2 ag, S1P2 antag)
CC(=O)c1nn(-c2ccccc2)cc1C(=O)c1ccc(Br)cc1	GALR2 agonist 9.4 (no result: Rev-RRE block, EphB4 antag, S1P2 ag, S1P2 antag) | GALR2 ag confirm inactive | BLA activ ctr inactive
C(=C\c1ccccc1)/CSc1nnc(-c2ccccc2)n1Cc1ccco1	S1P2 ag 53
O=C(NCCc1ccccc1)C(=O)N/N=C/c1ccccc1C(F)(F)F	none | GALR2 ag confirm inactive | BLA activ ctr inactive
COc1ccc(-c2cc(C3CCN(c4cc(Cl)nc(N)n4)CC3)[nH]n2)cc1	none
COC(=O)C1=C(C)Nc2ncnn2C1c1ccc(OCc2ccccc2)cc1 (stereo not drawn)	GALR2 agonist 104 (no result: Rev-RRE block, EphB4 antag, S1P2 ag, S1P2 antag) | GALR2 ag confirm inactive | BLA activ ctr inactive
CCOC(=O)c1c(C)n(C)c2ccc(OC(=O)c3ccco3)cc12	none
CC(C)n1c(=N)c(C(=O)NCCc2ccccc2)cc2c(=O)n3ccccc3nc21	S1P2 ag 94, GALR2 agonist 18
CCN(CC)CCNC(=O)c1ccc(N2CCCCC2)c(NS(=O)(=O)c2ccc(C)cc2)c1	GALR2 agonist 19 | GALR2 ag confirm inactive | BLA activ ctr inactive
O=C(Nc1ccccc1-c1ccccc1)c1ccc(Br)o1	GALR2 agonist 13 | GALR2 ag confirm inactive | BLA activ ctr inactive
Cc1ccc(NC(=O)CSCCc2ccccn2)nc1	none
Cc1[nH]c2c(C)cccc2c1CCNC(=O)C1CCCCC1C(=O)OCC(F)(F)F (stereo not drawn)	none (no result: Rev-RRE block, EphB4 antag, S1P2 ag, S1P2 antag)
Cc1ccc2nc(CSc3nnc(Cc4cccs4)n3C3CCCCC3)cc(=O)n2c1	none
Cc1cc(C)n2cc(CSc3nnc(-c4ccccc4)o3)nc2n1	none

Screens as filed in PubChem.
